Tests used:
COX-1 [1] = target: T1, COX-1 (Ovis aries, UniProt P05979); details: already reported; cited from earlier work
T1 sequence (P05979 25-600): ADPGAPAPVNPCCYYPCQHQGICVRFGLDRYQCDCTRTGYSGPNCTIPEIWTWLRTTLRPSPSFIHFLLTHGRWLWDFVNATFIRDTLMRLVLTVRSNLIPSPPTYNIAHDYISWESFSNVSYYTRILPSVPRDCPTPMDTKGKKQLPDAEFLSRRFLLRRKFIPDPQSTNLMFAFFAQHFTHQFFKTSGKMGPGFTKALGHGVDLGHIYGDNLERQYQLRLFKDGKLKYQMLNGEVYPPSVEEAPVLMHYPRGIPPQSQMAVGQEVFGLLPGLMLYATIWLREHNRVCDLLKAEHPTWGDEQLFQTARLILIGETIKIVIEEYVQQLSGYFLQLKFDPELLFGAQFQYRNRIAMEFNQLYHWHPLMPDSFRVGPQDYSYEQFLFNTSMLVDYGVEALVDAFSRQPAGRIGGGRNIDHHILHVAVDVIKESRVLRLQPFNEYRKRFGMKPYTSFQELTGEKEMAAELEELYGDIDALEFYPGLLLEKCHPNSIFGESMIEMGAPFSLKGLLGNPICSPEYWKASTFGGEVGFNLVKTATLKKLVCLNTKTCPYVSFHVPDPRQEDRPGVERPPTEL

COX-2 = target: T2, COX-2 (Mus musculus, UniProt Q05769); assay: COX-2 inhibition, conversion of [14C]-arachidonic acid to [14C]-prostaglandins; format: biochemical, murine; details: 25 μM concentration
T2 sequence (Q05769 18-604): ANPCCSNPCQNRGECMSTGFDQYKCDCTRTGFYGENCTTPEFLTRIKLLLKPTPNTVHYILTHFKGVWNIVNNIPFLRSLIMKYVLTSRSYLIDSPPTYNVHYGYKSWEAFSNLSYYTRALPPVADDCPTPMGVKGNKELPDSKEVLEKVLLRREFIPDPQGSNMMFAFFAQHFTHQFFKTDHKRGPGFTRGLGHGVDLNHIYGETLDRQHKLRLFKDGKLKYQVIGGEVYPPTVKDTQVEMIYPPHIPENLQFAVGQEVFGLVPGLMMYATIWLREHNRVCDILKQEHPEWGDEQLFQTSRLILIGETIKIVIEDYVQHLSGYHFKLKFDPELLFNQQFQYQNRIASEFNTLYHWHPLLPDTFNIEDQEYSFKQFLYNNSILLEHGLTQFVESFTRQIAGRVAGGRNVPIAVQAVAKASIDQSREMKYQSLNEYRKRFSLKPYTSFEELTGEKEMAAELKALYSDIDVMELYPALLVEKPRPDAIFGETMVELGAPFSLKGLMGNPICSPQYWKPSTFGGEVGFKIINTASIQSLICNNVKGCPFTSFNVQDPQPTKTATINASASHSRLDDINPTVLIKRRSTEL
In short: (§1)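 Carbaborane esters of indomethacin screened at 25 μM against ovine COX-1 and murine COX-2, measuring conversion of [14C]-arachidonic acid to [14C]-prostaglandins. Reactions were stopped, then substrate consumption was read by thin-layer chromatography.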

COX-1 [2] = target: T1, COX-1; assay: COX-1 inhibition, conversion of [14C]-arachidonic acid to [14C]-prostaglandins; format: biochemical, ovine; details: 25 μM concentration
In short: as §1

[3] = NMR stability measurements in wet methanol; format: physicochemical; details: assay timescale

COX-2 inhibition in screen (COX-2) | COX-1 inhibition in screen (COX-1 [2]) | stability in wet methanol (NMR) [3] | Compound | IC50 COX-1 (COX-1 [1])
– | – | – | COc1ccc2c(c1)c(CC(=O)Oc1ccccc1)c(C)n2C(=O)c1ccc(Cl)cc1 [compound 10] | inactive
by far the best COX-inhibition | by far the best COX-inhibition | stable | 2-{1-[(4-Chlorophenyl)carbonyl]-5-methoxy-2-methyl-1H-indol-3-yl}acetic acid 1-(1,2-dicarba-closo-dodecaboranyl) ester [5o] | –

From PMC3401020 (Bioorganic & medicinal chemistry, 2011)
